system: not listed separately; experiment: Cytotoxicity against human HuCCa1 cells after 48 hrs by MTT assay; format: functional, cell-based; settings: HuCC-A1, 48 h
Outline: (§1)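 Adherent cells seeded at 10,000–20,000 per well and held 24 h at 37 °C in 5% CO2. Serial dilutions of compound were then added, with etoposide and/or doxorubicin as positive controls and DMSO as negative control. After 48 h of continuous exposure, survival was read by MTT. IC50 was the concentration giving 50% growth inhibition relative to the DMSO control.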

| SMILES | IC50 |
| --- | --- |
| O=c1cc(OCc2cn(-c3ccc(S(=O)(=O)N4CCc5ccccc5C4)cc3)nn2)c2ccccc2o1 | 24.8 µM |
| COc1cc2c(cc1OC)CN(S(=O)(=O)c1ccc(-n3cc(COc4cc(C=O)ccc4OC)nn3)cc1)CC2 | 76.2 µM |
| COc1cc2c(cc1OC)CN(S(=O)(=O)c1ccc(-n3cc(COc4ccc(C=O)cc4OC)nn3)cc1)CC2 | 40 µM |
| O=S(=O)(c1ccc(-n2cc(COc3ccccc3)nn2)cc1)N1CCc2ccccc2C1 | > 50 µg/mL |
| COc1cc2c(cc1OC)CN(S(=O)(=O)c1ccc(-n3cc(COc4ccccc4C)nn3)cc1)CC2 | 39.7 µM |
| COC(=O)c1ccccc1OCc1cn(-c2ccc(S(=O)(=O)N3CCc4cc(OC)c(OC)cc4C3)cc2)nn1 | 4.79 µM |
| Cc1ccc(OCc2cn(-c3ccc(S(=O)(=O)N4CCc5ccccc5C4)cc3)nn2)cc1 | > 50 µg/mL |
| O=S(=O)(c1ccc(-n2cc(COc3ccc4ccccc4c3)nn2)cc1)N1CCc2ccccc2C1 | > 50 µg/mL |
| COc1cc2c(cc1OC)CN(S(=O)(=O)c1ccc(-n3cc(COc4ccc(C=O)cc4)nn3)cc1)CC2 | 31.1 µM |
| COc1cc2c(cc1OC)CN(S(=O)(=O)c1ccc(-n3cc(CO)nn3)cc1)CC2 | 72 µM |

system: HepG2; experiment: Cytotoxicity against human HepG2 cells after 48 hrs by MTT assay; format: functional, cell-based; settings: HepG2, 48 h; outline: as §1

| SMILES | IC50 |
| --- | --- |
| O=c1cc(OCc2cn(-c3ccc(S(=O)(=O)N4CCc5ccccc5C4)cc3)nn2)c2ccccc2o1 | > 50 µg/mL |
| COc1cc2c(cc1OC)CN(S(=O)(=O)c1ccc(-n3cc(COc4cc(C=O)ccc4OC)nn3)cc1)CC2 | 41.4 µM |
| COc1cc2c(cc1OC)CN(S(=O)(=O)c1ccc(-n3cc(COc4ccc(C=O)cc4OC)nn3)cc1)CC2 | > 50 µg/mL |
| O=S(=O)(c1ccc(-n2cc(COc3ccccc3)nn2)cc1)N1CCc2ccccc2C1 | 6.5 µM |
| COc1cc2c(cc1OC)CN(S(=O)(=O)c1ccc(-n3cc(COc4ccccc4C)nn3)cc1)CC2 | 1.48 µM |
| COC(=O)c1ccccc1OCc1cn(-c2ccc(S(=O)(=O)N3CCc4cc(OC)c(OC)cc4C3)cc2)nn1 | 3.37 µM |
| Cc1ccc(OCc2cn(-c3ccc(S(=O)(=O)N4CCc5ccccc5C4)cc3)nn2)cc1 | > 50 µg/mL |
| O=S(=O)(c1ccc(-n2cc(COc3ccc4ccccc4c3)nn2)cc1)N1CCc2ccccc2C1 | 60.5 µM |
| COc1cc2c(cc1OC)CN(S(=O)(=O)c1ccc(-n3cc(COc4ccc(C=O)cc4)nn3)cc1)CC2 | 12.5 µM |
| COc1cc2c(cc1OC)CN(S(=O)(=O)c1ccc(-n3cc(CO)nn3)cc1)CC2 | 31.8 µM |

system: A549; experiment: Cytotoxicity against human A549 cells after 48 hrs by MTT assay; format: functional, cell-based; settings: A549, 48 h; outline: as §1

| SMILES | IC50 |
| --- | --- |
| O=c1cc(OCc2cn(-c3ccc(S(=O)(=O)N4CCc5ccccc5C4)cc3)nn2)c2ccccc2o1 | 25.3 µM |
| COc1cc2c(cc1OC)CN(S(=O)(=O)c1ccc(-n3cc(COc4cc(C=O)ccc4OC)nn3)cc1)CC2 | 31.9 µM |
| COc1cc2c(cc1OC)CN(S(=O)(=O)c1ccc(-n3cc(COc4ccc(C=O)cc4OC)nn3)cc1)CC2 | > 50 µg/mL |
| O=S(=O)(c1ccc(-n2cc(COc3ccccc3)nn2)cc1)N1CCc2ccccc2C1 | > 50 µg/mL |
| COc1cc2c(cc1OC)CN(S(=O)(=O)c1ccc(-n3cc(COc4ccccc4C)nn3)cc1)CC2 | 27.2 µM |
| COC(=O)c1ccccc1OCc1cn(-c2ccc(S(=O)(=O)N3CCc4cc(OC)c(OC)cc4C3)cc2)nn1 | 8.43 µM |
| Cc1ccc(OCc2cn(-c3ccc(S(=O)(=O)N4CCc5ccccc5C4)cc3)nn2)cc1 | > 50 µg/mL |
| O=S(=O)(c1ccc(-n2cc(COc3ccc4ccccc4c3)nn2)cc1)N1CCc2ccccc2C1 | > 50 µg/mL |
| COc1cc2c(cc1OC)CN(S(=O)(=O)c1ccc(-n3cc(COc4ccc(C=O)cc4)nn3)cc1)CC2 | 31.8 µM |
| COc1cc2c(cc1OC)CN(S(=O)(=O)c1ccc(-n3cc(CO)nn3)cc1)CC2 | 41 µM |

system: Vero; experiment: Cytotoxicity against african green monkey Vero cells after 4 days by GFP detection method; format: cell-based; settings: Chlorocebus sabaeus, 96 h
Outline: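 Cells at 3.3 × 10^4 cells/mL were added to compounds prediluted in 0.5% DMSO. Plates were incubated 4 days at 37 °C in 5% CO2, and GFP fluorescence was read from the plate bottom.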

| SMILES | IC50 |
| --- | --- |
| Cc1c2ccncc2c(C)c2c1[nH]c1ccccc12 [ELLIPTECINE] | 1.94 µM |
| O=c1cc(OCc2cn(-c3ccc(S(=O)(=O)N4CCc5ccccc5C4)cc3)nn2)c2ccccc2o1 | 28.6 µM |
| COc1cc2c(cc1OC)CN(S(=O)(=O)c1ccc(-n3cc(COc4cc(C=O)ccc4OC)nn3)cc1)CC2 | > 50 µg/mL |
| COc1cc2c(cc1OC)CN(S(=O)(=O)c1ccc(-n3cc(COc4ccc(C=O)cc4OC)nn3)cc1)CC2 | > 50 µg/mL |
| O=S(=O)(c1ccc(-n2cc(COc3ccccc3)nn2)cc1)N1CCc2ccccc2C1 | > 50 µg/mL |
| COc1cc2c(cc1OC)CN(S(=O)(=O)c1ccc(-n3cc(COc4ccccc4C)nn3)cc1)CC2 | > 50 µg/mL |
| COC(=O)c1ccccc1OCc1cn(-c2ccc(S(=O)(=O)N3CCc4cc(OC)c(OC)cc4C3)cc2)nn1 | 2.82 µM |
| Cc1ccc(OCc2cn(-c3ccc(S(=O)(=O)N4CCc5ccccc5C4)cc3)nn2)cc1 | > 50 µg/mL |
| O=S(=O)(c1ccc(-n2cc(COc3ccc4ccccc4c3)nn2)cc1)N1CCc2ccccc2C1 | > 50 µg/mL |
| COc1cc2c(cc1OC)CN(S(=O)(=O)c1ccc(-n3cc(COc4ccc(C=O)cc4)nn3)cc1)CC2 | > 50 µg/mL |
| COc1cc2c(cc1OC)CN(S(=O)(=O)c1ccc(-n3cc(CO)nn3)cc1)CC2 | > 50 µg/mL |

system: not listed separately; experiment: Cytotoxicity against human MOLT3 cells after 48 hrs by XTT assay; settings: MOLT-3, 48 h

| SMILES | IC50 |
| --- | --- |
| O=c1cc(OCc2cn(-c3ccc(S(=O)(=O)N4CCc5ccccc5C4)cc3)nn2)c2ccccc2o1 | 80.8 µM |
| COc1cc2c(cc1OC)CN(S(=O)(=O)c1ccc(-n3cc(COc4cc(C=O)ccc4OC)nn3)cc1)CC2 | 5.82 µM |
| COc1cc([C@@H]2c3cc4c(cc3[C@@H](O[C@@H]3O[C@@H]5CO[C@@H](C)O[C@H]5[C@H](O)[C@H]3O)[C@H]3COC(=O)[C@H]23)OCO4)cc(OC)c1O [ETOPOSIDE] | 0.051 µM |
| COc1cc2c(cc1OC)CN(S(=O)(=O)c1ccc(-n3cc(COc4ccc(C=O)cc4OC)nn3)cc1)CC2 | 5.5 µM |
| O=S(=O)(c1ccc(-n2cc(COc3ccccc3)nn2)cc1)N1CCc2ccccc2C1 | > 50 µg/mL |
| COc1cc2c(cc1OC)CN(S(=O)(=O)c1ccc(-n3cc(COc4ccccc4C)nn3)cc1)CC2 | > 50 µg/mL |
| COC(=O)c1ccccc1OCc1cn(-c2ccc(S(=O)(=O)N3CCc4cc(OC)c(OC)cc4C3)cc2)nn1 | 11.7 µM |
| Cc1ccc(OCc2cn(-c3ccc(S(=O)(=O)N4CCc5ccccc5C4)cc3)nn2)cc1 | > 50 µg/mL |
| O=S(=O)(c1ccc(-n2cc(COc3ccc4ccccc4c3)nn2)cc1)N1CCc2ccccc2C1 | > 50 µg/mL |
| COc1cc2c(cc1OC)CN(S(=O)(=O)c1ccc(-n3cc(COc4ccc(C=O)cc4)nn3)cc1)CC2 | 34.1 µM |
| COc1cc2c(cc1OC)CN(S(=O)(=O)c1ccc(-n3cc(CO)nn3)cc1)CC2 | > 50 µg/mL |

— ChEMBL document CHEMBL3259540, “Design, synthesis and molecular docking studies of novel N-benzenesulfonyl-1,2,3,4-tetrahydroisoquinoline-based triazoles with potential anticancer activity” (Eur J Med Chem, 2014)
